Source: PubChem
aSyn 5UTR inh = MLPCN primary screen, SNCA 5' untranslated region; alpha-synuclein 5'UTR reporter, inhibitor activity; inhibition, % (tested at 7.5 µM); 300,000 compounds, 0.82% hits; AID 1813; in the data active = inhibition above about 60%;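 note: H4 neuroglioblastoma cells stably carrying SNCA 5'UTR luciferase fusion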
CSC inhib = blocks cancer stem cells | cancer stem cell-like cells viability, luminescence | inhibition, % at 7.5 µM | 300,000 compounds, 1.1% hits | AID 2717; in the data active = inhibition above about 75%; tested in HMLE shEcad cells
SKKanGAS inh = inhibitors of SKKanGAS S. pyogenes growth in kanamycin (SK-promoter or general growth effect); AID 1662; 300,000 compounds, 1.3% hits; BacTiter-Glo, 6 h; inhibition, % at 7.5 µM;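 active = mean replicate score, as percent of positive control median, at least 50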;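 note: strain carries kanamycin resistance gene driven by streptokinase promoter and grows in 40 µg/ml kanamycin; loss of luminescence reflects streptokinase promoter inhibition or plain growth inhibition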
T cruzi inh = T. cruzi replication inhibition. inhibition, % (concentration not given with the values). 300,000 compounds, 1.4% hits. AID 1885. T. cruzi beta-gal in NIH3T3, luminescence, 90 h;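 active = mean inhibition across valid replicates above about 55%, limit read from the data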;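 note: signal also drops with host cell toxicity which is not excluded here; higher percent means less beta-gal luminescence so fewer parasites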
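System – NIH/3T3 host cells with β-galactosidase reporter T. cruzi · Doses – single 50 nL compound addition per well in DMSO · Reagent – 5000 T. cruzi trypomastigotes/well · Medium – Low-serum DMEM with 2% FBS · Timing – ≥90 h infection period, 3 h prior cell attachment · Evaluation – parasite load inhibition, % · Technique – GalScreen luminescence, 60 min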
Mdm2-MdmX inh = human Mdm2/MdmX binding inhibition; O15151+Q00987; SaOS-2 split-luciferase Mdm2/MdmX complementation, luminescence; inhibition, % at 8 µM; 330,000 compounds, 3% hits; AID 485346;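 active = inhibition of at least 50% at 8 µM in the primary screen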
Target sequence (O15151 whole entry, looked up): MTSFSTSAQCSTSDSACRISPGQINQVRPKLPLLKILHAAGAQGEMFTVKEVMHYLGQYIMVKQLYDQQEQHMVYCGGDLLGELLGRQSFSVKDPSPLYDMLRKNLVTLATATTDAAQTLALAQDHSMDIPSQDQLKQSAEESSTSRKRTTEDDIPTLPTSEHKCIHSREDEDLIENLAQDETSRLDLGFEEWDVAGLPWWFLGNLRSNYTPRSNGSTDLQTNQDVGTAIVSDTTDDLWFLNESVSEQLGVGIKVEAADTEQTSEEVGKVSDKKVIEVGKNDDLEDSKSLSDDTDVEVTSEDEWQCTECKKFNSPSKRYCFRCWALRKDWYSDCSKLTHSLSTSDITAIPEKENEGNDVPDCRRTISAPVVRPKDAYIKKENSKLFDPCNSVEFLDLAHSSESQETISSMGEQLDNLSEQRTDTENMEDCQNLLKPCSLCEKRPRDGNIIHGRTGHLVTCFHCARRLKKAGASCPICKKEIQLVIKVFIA
Target sequence (Q00987 whole entry, looked up): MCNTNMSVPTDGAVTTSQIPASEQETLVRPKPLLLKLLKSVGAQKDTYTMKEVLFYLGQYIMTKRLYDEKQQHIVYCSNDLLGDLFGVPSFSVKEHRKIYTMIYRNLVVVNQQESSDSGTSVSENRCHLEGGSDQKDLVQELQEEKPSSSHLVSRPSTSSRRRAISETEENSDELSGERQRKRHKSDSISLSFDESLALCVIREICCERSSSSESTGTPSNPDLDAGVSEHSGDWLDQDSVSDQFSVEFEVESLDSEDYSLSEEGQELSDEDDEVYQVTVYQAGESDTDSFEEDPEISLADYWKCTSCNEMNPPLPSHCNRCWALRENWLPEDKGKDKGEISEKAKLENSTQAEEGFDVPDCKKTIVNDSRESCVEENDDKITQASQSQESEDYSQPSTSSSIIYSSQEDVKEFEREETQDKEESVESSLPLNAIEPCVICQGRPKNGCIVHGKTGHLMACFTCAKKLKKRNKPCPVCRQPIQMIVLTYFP
Numbers stand for hits; . = inactive; ? = inconclusive; / = no result given. Hits are enriched below; roughly 5.4% of the tested compounds scored in any of these assays.

SMILES | aSyn 5UTR inh | CSC inhib | SKKanGAS inh | T cruzi inh | Mdm2-MdmX inh
Cc1nn(-c2ccccc2)c(C)c1-c1nnc(C(F)(F)F)o1 | . | / | . | . | .
COc1ccc(C(=O)O)cc1NC(=S)NC(=O)c1ccc(-c2ccc(Cl)cc2)o1 | . | / | 51 | . | .
OC(CNCc1ccncc1)c1ccccc1 (configuration not stated) | . | . | . | . | .
CC(C)(c1cc(Br)c(O)c(Br)c1)c1cc(Br)c(O)c(Br)c1 | / | 103 | / | / | .
C=CCc1cc(Cl)ccc1OCCN(C)C | . | . | . | 57 | .
CCNC(=S)N/N=C/c1ccccc1[N+](=O)[O-] | . | . | / | . | .
COc1ccccc1NS(=O)(=O)c1cccc(NC(=O)c2sc3ccccc3c2Cl)c1 | . | / | . | 77.8 | .
O=C(O)c1ccc(NC(=S)NC(=O)c2ccc(-c3ccc(Br)cc3)o2)cc1 | . | . | 55 | . | /
COC(=O)c1nc2n(n1)C(c1cc(OC)ccc1OC)C(C(=O)OC1CCCCC1)=C(C)N2 (configuration not stated) | . | . | . | . | .
O=C(NCCn1ccc2ccccc21)c1ccc(S(=O)(=O)N2CCOCC2)cc1 | . | . | . | . | .
O=C(Cc1cccc2ccccc12)N/N=C/c1ccc2cccc(O)c2n1 | . | . | 70.5 | . | .
COc1cccc(-c2sc3ccc(OC)cc3c2-c2cc(F)cc(OC)c2)c1 | / | . | / | / | .
CCOC(=O)Cc1ccc(NC(=O)c2ccc(C(C)(C)C)cc2)cc1 | 104 | . | . | . | .
CN(C)c1ccc(CNC(=O)CCS(=O)(=O)c2ccc3c(c2)oc(=O)n3C)cc1 | . | . | . | . | .
C/C(=N\NC(=O)c1cc(-c2cccc([N+](=O)[O-])c2)n[nH]1)c1ccccc1O | . | 80 | ? | 61 | /
Cc1ccc(N2C(=O)CSC2c2cccnc2)c(Cl)c1 (configuration not stated) | . | . | . | . | .
Cc1ccc(S(=O)(=O)Nc2ccc3c(c2)OCCO3)cc1 | . | . | . | . | .
Cc1c(NC(=O)NC(=O)c2ccc(F)cc2)c(=O)n(-c2ccccc2)n1C | . | . | . | . | .
c1ccc(CSc2ccc(-c3ccccn3)nn2)cc1 | . | 86 | . | 58 | .
O=C(COC(=O)CCN1C(=O)/C(=C\C=C\c2ccccc2)SC1=S)Nc1ccc(Br)cc1 | 65 | . | . | . | .
O=C(N/N=C/c1ccc([N+](=O)[O-])o1)c1cn(-c2ccccc2)nc1-c1ccc(Cl)cc1 | . | . | 107.2 | 64.4 | .
O=C(O)CCCN1C(=O)/C(=C\c2ccccc2OCc2ccccc2)SC1=S | . | . | ? | . | .
O=[N+]([O-])c1ccc(NCCCNS(=O)(=O)c2ccccc2)c(Cl)c1 | . | . | . | . | .
CC(C)[C@H](Nc1nc(-c2ccccc2)nc2c1oc1ccccc12)C(=O)O | . | . | . | . | .
CCCn1c(NCc2ccccc2NS(=O)(=O)c2ccc(C)cc2)nc2ccccc21 | . | 75 | . | . | .
SMILES | aSyn 5UTR inh | CSC inhib | SKKanGAS inh | T cruzi inh | Mdm2-MdmX inh
CCN(CC)CCNC(=S)Nc1ccc2nc(N3CCCC3)cc(C)c2c1 | . | . | . | . | .
COc1ccc2ncc(S(=O)(=O)c3ccccc3)c(N3CCN(c4ccccc4)CC3)c2c1 | . | . | 67 | . | .
CCOc1cc(Cl)c(NC(=O)CC)cc1OCC | . | . | . | . | .
Cc1ccc(C(=O)NNC(=O)CCCN2C(=O)/C(=C/c3ccccc3Cl)SC2=S)cc1 | 69 | . | . | . | .
Cc1cc(C)n2cc(COc3ccc4ccccc4c3)nc2n1 | . | . | . | . | .
COc1ccc(NC(=S)NCc2ccco2)c(OC)c1 | . | . | . | . | .
COc1ccccc1NC(=S)NCc1ccc2c(c1)OCO2 | . | . | . | . | .
CCCCc1ccc(/C=C2\C(=O)c3ccccc3C(O)=C2C(=O)OCC)cc1 | . | . | 109.0 | . | .
Cc1oc(-c2ccccc2)nc1CC(=O)O | . | . | . | . | .
CN(C(=O)c1ccc(Br)o1)C1(C)CCS(=O)(=O)C1 (configuration not stated) | . | . | . | . | .
Cc1ccc(N2NC(=O)/C(=C\c3cc4c(cc3[N+](=O)[O-])OCO4)C2=O)cc1C | . | 88 | . | . | /
O=C(CNC(=O)c1ccco1)NCc1nc2ccccc2[nH]1 | . | . | 51 | . | .
Cc1nn(-c2ccccc2)c(C)c1/C=N/Nc1nc2ccccc2[nH]1 | . | . | 60 | 66 | .
Cc1cc(/C([O-])=C(/C(=S)Nc2ccc(F)cc2)[n+]2ccccc2)c(C)n1Cc1ccccc1Cl | . | / | . | . | .
